Source: ChEMBL document CHEMBL4304818, “1,3,4-Oxadiazol-2-ylbenzenesulfonamides as privileged structures for the inhibition of monoamine oxidase B” (Bioorg Med Chem Lett, 2019)

How the values were obtained:
[1] = organism: Homo sapiens; assay: Selectivity index, ratio of IC50 for human recombinant MAO-A expressed in insect cells microsomes to IC50 for human recombinant MAO-B expressed in insect cells microsomes
How it was run: (§1)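 Recombinant human MAO-A and MAO-B as enzyme sources with kynuramine as non-selective substrate; product 4-hydroxyquinoline read by fluorescence spectrophotometry. Activity measured across a range of inhibitor concentrations, sigmoidal rate vs log[inhibitor] curves fitted for IC50; triplicate measurements, mean ± SD. Top concentration tested 100 µM. SI taken as IC50(MAO-A)/IC50(MAO-B).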

[2] = molecular target: T1, Amine oxidase [flavin-containing] B (Homo sapiens, UniProt P27338); format: cell-based
T1 sequence (P27338 whole entry): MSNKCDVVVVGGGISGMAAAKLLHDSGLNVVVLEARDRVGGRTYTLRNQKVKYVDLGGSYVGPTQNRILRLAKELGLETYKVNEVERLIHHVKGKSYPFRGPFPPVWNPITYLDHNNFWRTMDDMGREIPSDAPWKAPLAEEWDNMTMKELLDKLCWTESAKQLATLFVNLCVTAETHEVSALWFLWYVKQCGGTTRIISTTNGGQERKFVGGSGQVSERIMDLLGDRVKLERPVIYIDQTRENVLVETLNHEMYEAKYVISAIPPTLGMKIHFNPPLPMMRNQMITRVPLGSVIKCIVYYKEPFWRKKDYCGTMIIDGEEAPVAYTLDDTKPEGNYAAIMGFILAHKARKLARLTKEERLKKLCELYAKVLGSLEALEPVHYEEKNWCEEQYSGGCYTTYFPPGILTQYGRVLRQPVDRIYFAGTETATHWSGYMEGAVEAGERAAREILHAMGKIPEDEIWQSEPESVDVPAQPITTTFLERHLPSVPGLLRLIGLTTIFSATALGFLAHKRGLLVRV

[3] = molecular target: T2, Amine oxidase [flavin-containing] A (Homo sapiens, UniProt P21397); assay: Inhibition of human recombinant MAO-A expressed in insect cells microsomes assessed as inhibition of 4-hydroxyquinoline formation using kynuramine as substrate incubated for 20 mins by fluorescence spectrophotometry analysis; how it was run: as §1
T2 sequence (P21397 whole entry): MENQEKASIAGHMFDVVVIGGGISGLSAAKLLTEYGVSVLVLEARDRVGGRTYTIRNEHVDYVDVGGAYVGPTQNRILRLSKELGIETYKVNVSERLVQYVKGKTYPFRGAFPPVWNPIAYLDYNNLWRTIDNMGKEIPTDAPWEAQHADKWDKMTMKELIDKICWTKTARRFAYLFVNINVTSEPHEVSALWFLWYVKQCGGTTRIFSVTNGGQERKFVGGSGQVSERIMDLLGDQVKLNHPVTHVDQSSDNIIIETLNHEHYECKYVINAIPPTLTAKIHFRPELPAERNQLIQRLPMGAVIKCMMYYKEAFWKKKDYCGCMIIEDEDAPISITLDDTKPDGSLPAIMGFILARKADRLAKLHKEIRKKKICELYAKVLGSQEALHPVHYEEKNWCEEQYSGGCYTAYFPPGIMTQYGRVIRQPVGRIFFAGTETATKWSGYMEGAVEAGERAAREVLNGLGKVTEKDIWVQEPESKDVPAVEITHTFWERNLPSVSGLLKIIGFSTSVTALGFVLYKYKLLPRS

[4] = molecular target: T1, Amine oxidase [flavin-containing] B; assay: Reversible inhibition of human recombinant MAO-B expressed in insect cells microsomes assessed as enzyme residual activity preincubated at concentration of 4 times IC50 with enzyme for 15 mins followed by dialysis of enzyme-inhibitor mixture for 24 hrs followed by twofold dilution and incubation at concentration of 2 times IC50 with enzyme for 20 mins using kynuramine as substrate by fluorescence …
[5] = molecular target: T1, Amine oxidase [flavin-containing] B; assay: Inhibition of human recombinant MAO-B expressed in insect cells microsomes assessed as enzyme residual activity preincubated at concentration of 4 times IC50 with enzyme for 24 hrs followed by twofold dilution and incubation at concentration of 2 times IC50 with enzyme for 20 mins using kynuramine as substrate by fluorescence spectrophotometry (reference value: 100%)

## NS(=O)(=O)c1cc(-c2nnc(-c3ccccc3)o2)ccc1Cl
[1]
  Ratio IC50: > 228
[2]
  IC50: 439 nM
[3]
  IC50: > 100 µM

## NS(=O)(=O)c1ccc(C(=O)NNC(=O)c2ccc(F)cc2)cc1
[1]
  Ratio IC50: < 0.4
[2]
  IC50: > 100000 nM
[3]
  IC50: 39.6 µM

## NS(=O)(=O)c1cccc(-c2nnc(-c3ccc(Cl)cc3)o2)c1
[1]
  Ratio IC50: > 476
[2]
  IC50: 210 nM
[3]
  IC50: > 100 µM

## NS(=O)(=O)c1ccc(-c2nnc(-c3ccc(Cl)c(Cl)c3)o2)cc1
[4]
  Activity: 60%
[5]
  Activity: 44%

## Cc1ccc(-c2nnc(-c3ccccc3)o2)cc1S(N)(=O)=O
[1]
  Ratio IC50: > 130
[2]
  IC50: 767 nM
[3]
  IC50: > 100 µM

## N#Cc1ccc(-c2nnc(-c3ccc(S(N)(=O)=O)cc3)o2)cc1
[1]
  Ratio IC50: 76
[2]
  IC50: 318 nM
[3]
  IC50: 24.3 µM

## NS(=O)(=O)c1ccc(C(=O)NNC(=O)c2ccc(Cl)cc2)cc1
[1]
  Ratio IC50: 4.8
[2]
  IC50: 11700 nM
[3]
  IC50: 55.9 µM

## NS(=O)(=O)c1ccc(-c2nnc(-c3ccc(F)cc3)o2)cc1
[1]
  Ratio IC50: 1060
[2]
  IC50: 79 nM
[3]
  IC50: 83.8 µM

## N#Cc1ccc(C(=O)NNC(=O)c2ccc(S(N)(=O)=O)cc2)cc1
[1]
  Ratio IC50: 14
[2]
  IC50: 1170 nM
[3]
  IC50: 16.1 µM

## NS(=O)(=O)c1ccc(C(=O)NNC(=O)c2ccc(Cl)c(Cl)c2)cc1
[1]
  Ratio IC50: 1.3
[2]
  IC50: 10100 nM
[3]
  IC50: 13.6 µM

## NS(=O)(=O)c1ccc(C(=O)NNC(=O)c2ccccc2)cc1
[1]
  Ratio IC50: < 0.6
[2]
  IC50: > 100000 nM
[3]
  IC50: 62.8 µM

## NS(=O)(=O)c1ccc(-c2nnc(-c3ccccc3)o2)cc1
[1]
  Ratio IC50: 380
[2]
  IC50: 168 nM
[3]
  IC50: 63.9 µM

## NS(=O)(=O)c1cccc(-c2nnc(-c3ccc(F)cc3)o2)c1
[1]
  Ratio IC50: 35
[2]
  IC50: 975 nM
[3]
  IC50: 34.4 µM

## Cc1ccc(-c2nnc(-c3cccc(S(N)(=O)=O)c3)o2)cc1
[1]
  Ratio IC50: 108
[2]
  IC50: 571 nM
[3]
  IC50: 61.4 µM

## NS(=O)(=O)c1ccc(-c2nnc(-c3ccc(Cl)cc3)o2)cc1
[1]
  Ratio IC50: 1420
[2]
  IC50: 48 nM
[3]
  IC50: 68 µM
